Assay outcomes deposited in PubChem by several laboratories.
LANA-H2A inh = blockers of LANA interaction with H2A/H2B – biochemical, FP readout, HTS, primary screen; Protein LANA1 (Human herpesvirus 8 type P (isolate GK18)), Q9QR71; cell-free LANA-H2A/H2B peptide, fluorescence polarization; inhibition, % (no concentration beside the values); 0.6% of 320,000 active; AID 2629, 2010; in the data active = inhibition mostly above about 10%, no sharp cut-off; inactive = mostly below about 6.7%
HDAC3 inh = HDAC3 deacetylase inhibitors, primary screen, biochemical, fluorescence, cell-free homogeneous | 0.15% of 320,000 active | recombinant HDAC3, fluorogenic peptide/trypsin coupled | inhibition, % at 8.3 µM; in the data active = inhibition above about 26%, passing the limit was not always enough
Target sequence (O15379 whole entry, looked up): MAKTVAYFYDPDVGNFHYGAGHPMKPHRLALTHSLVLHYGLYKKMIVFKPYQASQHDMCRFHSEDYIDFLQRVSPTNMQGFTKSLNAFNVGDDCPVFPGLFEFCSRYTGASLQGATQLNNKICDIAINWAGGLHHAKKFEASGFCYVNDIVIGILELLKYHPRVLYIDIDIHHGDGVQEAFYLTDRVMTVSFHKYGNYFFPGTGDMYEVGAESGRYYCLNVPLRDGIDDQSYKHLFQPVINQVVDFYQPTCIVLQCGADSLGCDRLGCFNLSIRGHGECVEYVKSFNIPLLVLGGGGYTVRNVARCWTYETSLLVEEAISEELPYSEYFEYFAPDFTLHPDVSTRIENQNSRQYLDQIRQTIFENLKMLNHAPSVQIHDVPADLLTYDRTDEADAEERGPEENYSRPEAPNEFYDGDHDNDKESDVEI
DSG3 Ab inh = inhibitors of pemphigus antibody binding to DSG3, primary screen, biochemical, bead-based, flow cytometry, scFv-GFP | Desmoglein-3 (Homo sapiens), P32926 | DSG3-coupled beads, scFv-anti-DSG3-GFP binding; stronger effect = lower value | binding (percent of control), % at 10 µM | 0.48% of 310,000 active | AID 588358, 2011;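 active = binding more than 3 SD below its plate's average and above zero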;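 also: hits lower antibody fragment binding to DSG3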
Arrestin-AP2 inh = inhibitors of beta-arrestin/AP2 binding, primary screen, biochemical, GPCR trafficking, flow cytometry; inhibition, % at 10 µM; 0.31% of 340,000 active; FITC-arrestin peptide / GST-AP2 beads; AP2 beta2 appendage carries R879A mutation; AID 504490, 2011;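 active = inhibition above a set limit, near 3 SD of compounds lacking own fluorescence, cut at about 54% in these data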
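Assay system: GST-AP2 R879A bound to glutathione beads, E. coli-expressed; Medium: PBS with 0.05% Tween 20 and 0.1% BSA; Also added: fluorescein-tagged arrestin peptide at 50 nM final; Timing: 12 min plus 1 h, RT; Measured by: flow cytometry, FL1 (488/535 nm); Evaluation: percent drop in bead-associated FITC signal.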
T cell HTS = modulators of CD8 T cell-vesicle binding, primary screen, mouse 2C CD8+ T cells, flow cytometry. 2C CD8+ T cell-vesicle binding; stronger effect = lower value. response (vesicle binding), % at 7 µM. 0.068% of 330,000 active. AID 2052, 2009;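 active = response, share of CD8 T cells binding vesicles, and their 90th percentile fluorescence all below set limits, cut at about 80% in these data, passing the limit was not always enough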;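 also: values below 100% mean blocked vesicle binding to the CD8+ T cells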
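Incubation: binding step 1.5 h, 37 °C, antibody labelling 20 min, ice; system: murine 2C transgenic CD8+ T lymphocytes; technique: cytometric PE anti-B7-1 and Alexa647 anti-CD8 signals after 1% paraformaldehyde fixation; also added: QL9-charged Drosophila Ld/ICAM-1/B7-1 vesicles; control set: naked versus QL9-loaded vesicles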
Arr-AP2 CP1 = inhibitors of arrestin peptide binding to AP2, confirmation, biochemical, cherry pick 1, flow cytometry beads | shares compounds with Arrestin-AP2 inh | GST-AP2 beads, FITC arrestin peptide binding; GST-fused beta2-adaptin appendage, R879A mutant | inhibition, % at 10 µM | 2% of 1,300 active | AID 504908, 2011;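 active = inhibition above a set limit, roughly 3 SD of non-fluorescent compound noise, cut at about 38% in these data; inactive = inhibition at or below that limit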;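 also: loss of bead fluorescence from 50 nM FITC arrestin peptide bound to appendage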
GST GSH counter = GST-fluorescein capture on glutathione beads, confirmation, artefact control for arrestin-AP2 inhibitor project, biochemical, cherry pick 1, flow cytometry. shares compounds with Arrestin-AP2 inh. GST-fluorescein binding to GSH beads, fluorescence, counter-screen. inhibition, % at 10 µM. 2% of 1,300 active. AID 588338, 2011;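 active = inhibition above 50%, about 3 SD of the inhibition seen with non-fluorescent compounds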;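 also: fluorescein maleimide labelled GST captured on 4 micron glutathione beads; higher means more loss of bead fluorescence from quenching or blocked binding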
Of the large screens only hits and unclear results are named; the others gave an inactive call (follow-up assays come after a bar, where shown). In the library only some 1.5% were active in any assay of this set; here they are far more common.

C#CCSc1ncc(S(=O)(=O)c2ccccc2)c(=O)[nH]1	none
COc1ccc(NC(=O)Nc2cnccn2)cc1	none (no result: HDAC3 inh) | Arr-AP2 CP1 inactive | GST GSH counter inactive
CCC/C(=N\NC(=O)c1ccc(CSc2nncn2C)cc1)c1ccccc1	none
O=C(NNC(=O)c1ccc(Cl)nc1)c1ccncc1	Arrestin-AP2 inh 57 | Arr-AP2 CP1 inactive | GST GSH counter inactive
Cc1cccc(NC(=O)CSc2n[nH]c(-c3cccnc3)n2)c1	none (no result: DSG3 Ab inh)
Cc1ccc(NS(=O)(=O)c2cccc(C(=O)NCC3(N(C)C)CCCCC3)c2)cc1	none
CN(C(=O)c1cccc(NC(=O)Cc2ccc(NC(=O)C3CCCN(C(=O)C4CCC4)C3)cc2)c1)C1CCC1 (stereo not drawn)	none (no result: LANA-H2A inh, HDAC3 inh, T cell HTS)
COc1ccccc1N(C)S(=O)(=O)c1ccc(Cl)c(C(=O)NCC2(N(C)C)CCCCC2)c1	none | Arr-AP2 CP1 inactive | GST GSH counter inactive
CC(C)(CNC(=O)c1cc(Cl)c(O)c(Cl)c1)N1CCCCC1	none
CCN(CC(=O)NCc1cccs1)C(=O)c1cccc(S(=O)(=O)N(CC)c2ccccc2)c1	none (no result: LANA-H2A inh, HDAC3 inh, T cell HTS)
Cc1cc(C(=O)Nc2cccc(S(=O)(=O)N3CCOCC3)c2)c2ccccc2n1	none | Arr-AP2 CP1 inactive | GST GSH counter inactive
CC(C)CCNC(=O)CCC(=O)NNc1nc2ccccc2c2nc(-c3ccccc3)nn12	Arrestin-AP2 inh 63 | Arr-AP2 CP1 inactive | GST GSH counter inactive
Fc1cccc(Cl)c1/C=N/Nc1ccccn1	none
Cc1cnc(C(=O)OCC(=O)c2ccc(C3CCCCC3)cc2)cn1	Arrestin-AP2 inh 57 | Arr-AP2 CP1 inactive | GST GSH counter inactive
Cc1cc(C)cc(NC(=O)C(=O)NCC2CCCN2S(=O)(=O)c2cccs2)c1 (stereo not drawn)	Arrestin-AP2 inh 69 | Arr-AP2 CP1 inactive | GST GSH counter inactive
O=C(Nc1cccc(S(=O)(=O)N2CCOCC2)c1)c1cc(=O)[nH]c2ccccc12	none | Arr-AP2 CP1 inactive | GST GSH counter inactive
COc1ccc(OCCC(=O)Nc2nccs2)cc1	Arrestin-AP2 inh 54 | Arr-AP2 CP1 inactive | GST GSH counter inactive
O=C(NCC1CCCO1)c1cc(-c2ccccc2)nc2ccc(Br)cc12 (stereo not drawn)	Arrestin-AP2 inh 54 | Arr-AP2 CP1 inactive | GST GSH counter inactive
COc1ccc(/C=N/Nc2ccc([N+](=O)[O-])cc2S(=O)(=O)N2CCN(C)CC2)cc1	Arrestin-AP2 inh 102 | Arr-AP2 CP1 inactive | GST GSH counter inactive
N=c1c2cn[nH]c2nc(SCC(=O)c2ccc(Br)cc2)n1-c1ccc(Br)cc1	Arrestin-AP2 inh 74 | Arr-AP2 CP1 inactive | GST GSH counter inactive
CCN(c1ccccc1)S(=O)(=O)c1cccc(C(=O)NCC2(N(C)C)CCCCC2)c1	none | Arr-AP2 CP1 inactive | GST GSH counter inactive
CC(Oc1cccc(Cl)c1)C(=O)Nc1cc(S(=O)(=O)N2CCOCC2)ccc1N1CCCC1 (stereo not drawn)	Arrestin-AP2 inh 62 | Arr-AP2 CP1 inactive | GST GSH counter inactive
CCOC(=O)C1=C(COC(=O)C(CC)c2ccccc2)NC(=O)NC1C (stereo not drawn)	DSG3 Ab inh inconclusive, Arrestin-AP2 inh 67 | Arr-AP2 CP1 inactive | GST GSH counter inactive
COc1ccc(OC)c(NC(=O)COC(=O)c2cc3c(s2)CCC3)c1	Arrestin-AP2 inh 80 | Arr-AP2 CP1 inactive | GST GSH counter inactive
COc1ccc(NC(=O)/C(C#N)=C\C=C\c2ccco2)cc1	Arrestin-AP2 inh 72 | Arr-AP2 CP1 inactive | GST GSH counter inactive
Cn1c(=O)n(C)c2cc(N3CCCCC3)c(NC(=O)c3ccccc3)cc21	none | Arr-AP2 CP1 inactive | GST GSH counter inactive
COc1ccc(-c2cc(C(F)F)n3ncc(C(=O)N4CCCc5ccccc54)c3n2)cc1	Arrestin-AP2 inh 106 | Arr-AP2 CP1 inactive | GST GSH counter 66
Cc1ccn2c(NC(=O)C(C)(C)Oc3ccc(Cl)cc3)c(-c3cccs3)nc2c1	Arrestin-AP2 inh 60 | Arr-AP2 CP1 inactive | GST GSH counter inactive
O=C(Nc1ccc(Cc2ccncc2)cc1)c1cccc([N+](=O)[O-])c1	none (no result: HDAC3 inh)
COc1cc(C(=O)c2ccccc2C(=O)O)c(OC)c2c1CCCC2	none (no result: LANA-H2A inh, HDAC3 inh, T cell HTS)
Cc1c(C=O)c(=O)n(-c2ccccc2)n1C	none
CCCC(=O)N(Cc1cc(=O)[nH]c2ccccc12)c1ccccc1C	Arrestin-AP2 inh 61 | Arr-AP2 CP1 inactive | GST GSH counter inactive
O=C(Cc1ccsc1)NNC(=O)c1ccccc1Cl	none
c1ccc(SCCc2ccncc2)cc1	none
COc1ccc(OC)c(S(=O)(=O)Nc2cccc(-c3ccc(N4CCCCCC4)nn3)c2)c1	Arrestin-AP2 inh 60 (no result: DSG3 Ab inh) | Arr-AP2 CP1 inactive | GST GSH counter inactive
Cc1ccc(S(=O)(=O)Nc2cc(Cl)c(O)cc2C)cc1	Arrestin-AP2 inh 58 | Arr-AP2 CP1 inactive | GST GSH counter inactive
COc1ccc(NS(=O)(=O)c2cccc(C(=O)NCC3(N(C)C)CCCCC3)c2)cc1	Arrestin-AP2 inh 55 | Arr-AP2 CP1 inactive | GST GSH counter inactive
Fc1cccc(F)c1/C=N/Nc1ccccn1	Arrestin-AP2 inh 55 | Arr-AP2 CP1 inactive | GST GSH counter inactive
Cn1c(Cn2c(=O)sc3ccccc32)nnc1SCC(=O)Nc1ccccc1	none
O=C1CN(C(=O)/C=C/c2ccccc2)CCN1	Arrestin-AP2 inh 57 | Arr-AP2 CP1 inactive | GST GSH counter inactive
CCCN1C(=O)c2cccc3c(N4CCCCC4)ccc(c23)C1=O	none (no result: Arrestin-AP2 inh)
CN(C(=O)c1ccoc1)c1ccc2ccccc2c1	none
Cc1ccccc1-n1ncc2c1CC(C)(C)CC2NC(=O)CCCN1CCCC1=O (stereo not drawn)	none
CCCCCOc1ccc(NC(=O)C2OC3OC(C)(C)OC3C3OC(C)(C)OC23)cc1 (stereo not drawn)	Arrestin-AP2 inh 107 | Arr-AP2 CP1 inactive | GST GSH counter inactive
COc1cccc(OC)c1C(=O)Nc1ccnn1C	none
CC(=O)OCCNc1cc(N2CCN(C)CC2)c2noc3c2c1C(=O)c1ccccc1-3	none (no result: LANA-H2A inh, HDAC3 inh, T cell HTS)
Cn1c(N)c(C(=O)COC(=O)Cc2ccc(Cl)cc2)c(=O)n(C)c1=O	none (no result: LANA-H2A inh, HDAC3 inh, T cell HTS)
O=C(CN1C(=O)c2ccccc2C1=O)NC1CCC(O)CC1 (stereo not drawn)	none
CC(C)Sc1ncc(S(=O)(=O)c2ccccc2)c(=O)[nH]1	Arrestin-AP2 inh 57 | Arr-AP2 CP1 inactive | GST GSH counter inactive
